Results taken from ChEMBL document CHEMBL4145591, “Phenotypic Screening To Discover Novel Chemical Series as Efficient Antihemorrhagic Agents” (ACS Med Chem Lett, 2018).
The source made the active and inactive calls. The calls are words filed in the database; no cut-off is given here.

Tests used:
[1] = biological target: Stromelysin-1 (Homo sapiens, UniProt P08254); assay: Inhibition of MMP3 (unknown origin) using fluorescently-labeled substrate measured every min for 1 min
[2] = biological target: Stromelysin-2 (Homo sapiens, UniProt P09238); assay: Inhibition of MMP10 (unknown origin) using fluorescently-labeled substrate measured every min for 1 min
Sequence of Stromelysin-2 (P09238 whole entry): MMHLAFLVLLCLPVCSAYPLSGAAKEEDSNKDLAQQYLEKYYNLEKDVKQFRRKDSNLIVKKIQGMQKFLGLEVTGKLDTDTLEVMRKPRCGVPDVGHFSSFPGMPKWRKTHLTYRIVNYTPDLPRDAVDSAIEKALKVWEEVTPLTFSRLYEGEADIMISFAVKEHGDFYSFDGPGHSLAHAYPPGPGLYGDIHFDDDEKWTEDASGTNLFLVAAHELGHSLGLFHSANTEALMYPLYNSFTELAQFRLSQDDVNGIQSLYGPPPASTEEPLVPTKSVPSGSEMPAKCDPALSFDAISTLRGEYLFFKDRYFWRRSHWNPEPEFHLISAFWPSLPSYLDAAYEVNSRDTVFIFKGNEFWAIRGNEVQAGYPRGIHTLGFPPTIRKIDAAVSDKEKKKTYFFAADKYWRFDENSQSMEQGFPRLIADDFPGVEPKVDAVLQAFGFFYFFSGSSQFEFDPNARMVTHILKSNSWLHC

[3] = Cytotoxicity against human THLE2 cells assessed as decrease in cell viability after 72 hrs by luminescence assay; format: cell-based; conditions: THLE-2 cells, read-out: LC50
Summary of the method: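 Healthy human hepatic THLE-2 line; compounds incubated with cells for 72 hours, then viability measured. Cytotoxicity reported as LC50.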

[4] = Therapeutic index, ratio of LC50 for human THLE2 cells to EC50 for antifibrinolytic activity in human whole blood; format: toxicity
Summary of the method: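 THLE-2 healthy hepatic cells were exposed to compound for 72 hours and cell viability was read to give LC50. Antifibrinolytic EC50 came from thromboelastography in triplicate or duplicate. The index is LC50 relative to EC50, expressed in log units.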

[5] = Solubility of the compound in saline solution at 10 mM; format: physicochemical; conditions: buffer, 10000 µM
[6] = system: Mus musculus; assay: Antifibrinolytic activity in tPA-induced C57Bl6 mouse hyperfibrinolytic tail bleeding model assessed as bleeding time at 1 mg/kg, iv administered for 5 mins post tPA challenge for 5 mins measured up to 30 mins by spectrophotometric method (reference value: 29.28 +/- 0.4 min); format: functional
[7] = biological target: T1, Matrilysin (Homo sapiens) (UniProt P09237); assay: Inhibition of recombinant human MMP7 at 10 uM after 45 mins by fluorescence assay
T1 sequence (whole entry): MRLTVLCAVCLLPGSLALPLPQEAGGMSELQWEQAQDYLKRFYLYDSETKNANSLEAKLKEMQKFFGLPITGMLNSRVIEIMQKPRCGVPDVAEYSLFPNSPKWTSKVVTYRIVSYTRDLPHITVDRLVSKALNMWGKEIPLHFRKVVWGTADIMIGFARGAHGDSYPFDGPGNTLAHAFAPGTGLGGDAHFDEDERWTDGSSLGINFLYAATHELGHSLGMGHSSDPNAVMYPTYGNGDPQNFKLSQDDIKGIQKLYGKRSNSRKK

[8] = biological target: Matrix metalloproteinase-14 (Homo sapiens) (UniProt P50281); assay: Inhibition of recombinant human MMP14 at 10 uM after 60 mins by fluorescence assay
[9] = biological target: Tissue-type plasminogen activator (Homo sapiens) (UniProt P00750); assay: Effect on tPA (unknown origin) activity at 0.01 to 10 uM incubated for 15 mins
Sequence of Tissue-type plasminogen activator (Homo sapiens) (P00750 36-562 limits assumed): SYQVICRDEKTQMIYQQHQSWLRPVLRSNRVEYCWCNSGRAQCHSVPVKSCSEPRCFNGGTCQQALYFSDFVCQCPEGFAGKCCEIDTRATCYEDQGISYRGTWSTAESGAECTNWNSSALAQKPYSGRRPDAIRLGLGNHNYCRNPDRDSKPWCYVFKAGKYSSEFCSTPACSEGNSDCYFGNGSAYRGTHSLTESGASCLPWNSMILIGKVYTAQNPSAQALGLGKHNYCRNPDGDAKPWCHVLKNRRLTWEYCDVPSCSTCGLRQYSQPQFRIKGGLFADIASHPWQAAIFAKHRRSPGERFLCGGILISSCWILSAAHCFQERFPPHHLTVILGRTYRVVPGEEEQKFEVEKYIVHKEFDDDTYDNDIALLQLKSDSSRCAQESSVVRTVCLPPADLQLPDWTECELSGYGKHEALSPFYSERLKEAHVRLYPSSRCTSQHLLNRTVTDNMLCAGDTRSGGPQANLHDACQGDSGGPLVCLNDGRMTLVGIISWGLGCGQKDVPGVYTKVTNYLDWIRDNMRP

[10] = biological target: Prothrombin (Homo sapiens) (UniProt P00734); assay: Effect on human plasma thrombin activity at 0.01 to 10 uM using S2238 as substrate incubated for 15 mins followed by substrate addition measured after 30 mins
[11] = species on record: Homo sapiens; assay: Effect on plasminogen/tPA (unknown origin) activity assessed as plasmin generation at 0.01 to 10 uM using S2251 as substrate incubated for 15 mins followed by substrate addition measured after 30 mins
[12] = species on record: Mus musculus; assay: Potency index, ratio of bleeding time for tranexamic acid to bleeding time for test compound in tPA-induced C57Bl6 mouse hyperfibrinolytic tail bleeding model; format: functional

Sequence of Stromelysin-1 (P08254 whole entry): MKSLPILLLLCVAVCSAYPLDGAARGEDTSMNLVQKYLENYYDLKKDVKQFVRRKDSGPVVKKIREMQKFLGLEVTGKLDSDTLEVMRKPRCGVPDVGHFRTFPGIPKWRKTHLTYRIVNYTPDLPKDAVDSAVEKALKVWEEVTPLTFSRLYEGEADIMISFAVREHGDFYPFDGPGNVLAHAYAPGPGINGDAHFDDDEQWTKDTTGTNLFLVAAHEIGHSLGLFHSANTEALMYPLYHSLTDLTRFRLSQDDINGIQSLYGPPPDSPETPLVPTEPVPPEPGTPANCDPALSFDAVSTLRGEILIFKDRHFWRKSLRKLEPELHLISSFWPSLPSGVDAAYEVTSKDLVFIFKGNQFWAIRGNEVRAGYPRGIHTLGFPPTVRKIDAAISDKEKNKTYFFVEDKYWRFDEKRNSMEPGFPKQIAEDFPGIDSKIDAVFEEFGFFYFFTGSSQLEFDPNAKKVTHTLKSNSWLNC

| Structure (SMILES) | IC50 [1] [µM] | IC50 [2] [µM] | further results |
| --- | --- | --- | --- |
| O=C(Oc1ccccc1)C1(S(=O)(=O)c2ccc(Oc3ccc(OC(F)(F)F)cc3)cc2)CCC2(CCNCC2)C1 (stereo not drawn) | > 10 | > 10 | CC50 at 72 h [3]: 3.9 µM; log(ratio) [4]: 0.637 |
| O=C(Nc1nccs1)C1(S(=O)(=O)c2ccc(Oc3ccc(OC(F)(F)F)cc3)cc2)CCC2(CCNCC2)C1 (stereo not drawn) | > 10 | > 10 |  |
| COc1ccc(Oc2ccc(S(=O)(=O)C3(C(=O)Nc4ccccc4N)CCC4(CCNCC4)C3)cc2Cl)cc1 (stereo not drawn) | > 10 | > 10 |  |
| COc1ccc(S(=O)(=O)C2(C(=O)Nc3ccccc3N)CCC3(CCNCC3)C2)cc1Cl (stereo not drawn) | > 10 | > 10 |  |
| Nc1ccccc1NC(=O)C1(S(=O)(=O)c2ccc(Oc3ccc(OC(F)(F)F)cc3)c(Cl)c2)CCC2(CCNCC2)C1 (stereo not drawn) | > 10 | > 10 |  |
| COc1ccc(S(=O)(=O)C2(C(=O)Nc3cc(-c4ccccc4)ccc3N)CCC3(CCNCC3)C2)cc1Cl (stereo not drawn) | > 10 | > 10 |  |
| Cc1ccc(-c2ccc(N)c(NC(=O)C3(S(=O)(=O)c4ccc(Oc5ccc(OC(F)(F)F)cc5)cc4)CCC4(CCNCC4)C3)c2)o1 (stereo not drawn) | > 10 | > 10 |  |
| CN(C)S(=O)(=O)NC(=O)C1(S(=O)(=O)c2ccc(Oc3ccc(OC(F)(F)F)cc3)cc2)CCC2(CCNCC2)C1 (stereo not drawn) | > 10 | > 10 |  |
| O=S(=O)(c1ccc(Oc2ccc(OC(F)(F)F)cc2)cc1)C1(CO)CCC2(CCNCC2)C1 (stereo not drawn) | > 10 | > 10 |  |
| O=C(Nc1ccccc1O)C1(S(=O)(=O)c2ccc(Oc3ccc(OC(F)(F)F)cc3)cc2)CCC2(CCNCC2)C1 (stereo not drawn) | > 10 | > 10 |  |
| CNC(=O)NC(=O)C1(S(=O)(=O)c2ccc(OC)c(Cl)c2)CCC2(CCNCC2)C1 (stereo not drawn) | > 10 | > 10 |  |
| Nc1ccccc1NC(=O)C1(S(=O)(=O)c2ccccc2NC2CCCCC2)CCC2(CCNCC2)C1 (stereo not drawn) | > 10 | > 10 | solubility [5]: Soluble |
| COc1ccc(N)c(NC(=O)C2(S(=O)(=O)c3ccc(Oc4ccc(OC(F)(F)F)cc4)cc3)CCC3(CCNCC3)C2)c1 (stereo not drawn) | > 10 | > 10 |  |
| Nc1ccc(F)cc1NC(=O)C1(S(=O)(=O)c2ccc(Oc3ccc(OC(F)(F)F)cc3)cc2)CCC2(CCNCC2)C1 (stereo not drawn) | > 10 | > 10 |  |
| CON(C)C(=O)C1(S(=O)(=O)c2ccc(Oc3ccc(OC(F)(F)F)cc3)cc2)CCC2(CCNCC2)C1 (stereo not drawn) | > 10 | > 10 |  |
| CNC(=O)NC(=O)C1(S(=O)(=O)c2ccc(Oc3ccc(OC)cc3)c(Cl)c2)CCC2(CCNCC2)C1 (stereo not drawn) | > 10 | > 10 |  |

| Structure (SMILES) | IC50 [1] [µM] | IC50 [2] [µM] | further results |
| --- | --- | --- | --- |
| O=C(OCc1ccccc1)C1(S(=O)(=O)c2ccc(Oc3ccc(OC(F)(F)F)cc3)cc2)CCC2(CCNCC2)C1 (stereo not drawn) | > 10 | > 10 |  |
| COC(=O)C1(S(=O)(=O)c2ccc(Oc3ccc(OC(F)(F)F)cc3)cc2)CCC2(CCNCC2)C1 (stereo not drawn) | > 10 | > 10 |  |
| CCCN1CCC2(CC1)CCC(C(=O)NC(=O)NC)(S(=O)(=O)c1ccc(Oc3ccc(OC(F)(F)F)cc3)cc1)C2 (stereo not drawn) | > 10 | > 10 |  |
| NC(=O)C1(S(=O)(=O)c2ccc(Oc3ccc(OC(F)(F)F)cc3)cc2)CCC2(CCNCC2)C1 (stereo not drawn) | > 10 | > 10 |  |
| CS(=O)(=O)NC(=O)C1(S(=O)(=O)c2ccc(Oc3ccc(OC(F)(F)F)cc3)cc2)CCC2(CCNCC2)C1 (stereo not drawn) | > 10 | > 10 |  |
| Nc1ccccc1NC(=O)C1(S(=O)(=O)c2ccc(NC3CCCCC3)cc2)CCC2(CCNCC2)C1 (stereo not drawn) | > 10 | > 10 | CC50 at 72 h [3]: 43.8 µM; solubility [5]: Soluble; Time [6]: 6.58 min; log(ratio) [4]: >= 2.039 |
| C#CCCCN1CCC2(CC1)CCC(C(=O)Nc1ccccc1N)(S(=O)(=O)c1ccc(C(=O)c3ccccc3)cc1)C2 (stereo not drawn) | > 10 | > 10 | CC50 at 72 h [3]: 43.5 µM; inhibition [7]: inactive; inhibition [8]: inactive |
| CCCN1CCC2(CC1)CCC(C(=O)Nc1ccccc1N)(S(=O)(=O)c1ccc(Oc3ccc(OC(F)(F)F)cc3)cc1)C2 (stereo not drawn) | > 10 | > 10 | Activity [9]: inactive; Activity [10]: inactive; Activity [11]: inactive; CC50 at 72 h [3]: 3.94 µM; Time [6]: 3.61 min; inhibition [7]: inactive; inhibition [8]: inactive; log(ratio) [4]: >= 0.993; fold change (FC) [12]: 3 |
| O=C1CN(C(=O)C2(S(=O)(=O)c3ccc(Oc4ccc(OC(F)(F)F)cc4)cc3)CCC3(CCNCC3)C2)CCN1 (stereo not drawn) | > 10 | > 10 |  |
| CNC(=O)NC(=O)C1(S(=O)(=O)c2ccc(Oc3ccc(OC(F)(F)F)cc3)cc2)CCC2(CCNCC2)C1 (stereo not drawn) | > 10 | > 10 | CC50 at 72 h [3]: 16.2 µM; solubility [5]: Soluble; Time [6]: 20.24 min; log(ratio) [4]: >= 1.607 |
| Nc1ccccc1NC(=O)C1(S(=O)(=O)c2ccc(Oc3ccc(OC(F)(F)F)cc3)cc2)CCC2(CCNCC2)C1 (stereo not drawn) | > 10 | > 10 | CC50 at 72 h [3]: 7.22 µM; log(ratio) [4]: 0.904 |
| O=S(=O)(c1ccc(Oc2ccc(OC(F)(F)F)cc2)cc1)C1CCC2(CCNCC2)C1 (stereo not drawn) | > 10 | > 10 |  |
| Nc1ccc(-c2cccs2)cc1NC(=O)C1(S(=O)(=O)c2ccc(Oc3ccc(OC(F)(F)F)cc3)cc2)CCC2(CCNCC2)C1 (stereo not drawn) | > 10 | > 10 | CC50 at 72 h [3]: 2.8 µM; log(ratio) [4]: 0.493 |
| O=C(O)C1(S(=O)(=O)c2ccc(Oc3ccc(OC(F)(F)F)cc3)cc2)CCC2(CCNCC2)C1 (stereo not drawn) | > 10 | > 10 |  |
| Nc1ccc(-c2ccccc2)cc1NC(=O)C1(S(=O)(=O)c2ccc(Oc3ccc(OC(F)(F)F)cc3)cc2)CCC2(CCNCC2)C1 (stereo not drawn) | > 10 | > 10 | CC50 at 72 h [3]: 3.53 µM; log(ratio) [4]: >= 0.946 |
| O=C(Nc1ccccn1)C1(S(=O)(=O)c2ccc(Oc3ccc(OC(F)(F)F)cc3)cc2)CCC2(CCNCC2)C1 (stereo not drawn) | > 10 | > 10 |  |
